Results taken from article PMC12525009 (The Febs Journal, 2025).

Legend:
Assay type in all cases: binding
MsrQ [1] = molecular target: T1, MsrQ (Escherichia coli, UniProt P76343); assay: HPLC of flavin released by heat denaturation of purified protein; settings: co-purified; 1 μM holoprotein (heme content)
T1 sequence (P76343 1-211): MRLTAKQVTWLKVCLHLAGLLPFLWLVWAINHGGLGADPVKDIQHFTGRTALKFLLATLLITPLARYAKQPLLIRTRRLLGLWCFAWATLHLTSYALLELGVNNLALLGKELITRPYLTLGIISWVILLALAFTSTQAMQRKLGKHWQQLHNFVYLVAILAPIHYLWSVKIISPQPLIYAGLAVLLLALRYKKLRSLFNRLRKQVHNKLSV

MsrQ [2] = molecular target: T1, MsrQ; assay: quinone extraction of purified protein, HPLC-ECD-MS; settings: co-purified from E. coli; per holoprotein (heme content); pH 7.6, LMNG
In short: (§1)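 Ni-NTA-purified MsrQ, in 50 mM Tris/HCl pH 7.6 with 0.004% LMNG, was quantified by heme content (pyridine hemochromogen, 556 nm). Quinones were extracted from […] protein with methanol/KCl, using 80 pmol UQ10 as internal standard. Two petroleum ether extractions were pooled, dried under N2 and taken up in ethanol. Fractions equal to 5 and 20 μg protein were run on HPLC-ECD-MS (m/z 500–900). MK8 was quantified against an MK7 curve (2–100 pmol) and UQ8 against a UQ10 standard.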

MsrQ [3] = molecular target: T1, MsrQ; assay: as above; settings: co-purified from E. coli; per holoprotein (heme content); pH 7.6, LMNG; remark: listed apart in the source
In short: as §1

Cc1cc2nc3c(=O)[nH]c(=O)nc-3n(C[C@H](O)[C@H](O)[C@H](O)COP(=O)(O)O)c2cc1C [FMN]
FMN concentration in 1 μM MsrQ (MsrQ [1]): 0.90 µM

CC(C)=CCC/C(C)=C/CC/C(C)=C/CC/C(C)=C/CC/C(C)=C/CC/C(C)=C/CC/C(C)=C/CC/C(C)=C/CC1=C(C)C(=O)c2ccccc2C1=O [MK8]
MK8/MsrQ ^b , ^d (MsrQ [2]): 0.090 ± 0.020 mol MK8 per mol MsrQ

COC1=C(OC)C(=O)C(C/C=C(\C)CC/C=C(\C)CC/C=C(\C)CC/C=C(\C)CC/C=C(\C)CC/C=C(\C)CC/C=C(\C)CCC=C(C)C)=C(C)C1=O [UQ8]
UQ8/MsrQ ^b , ^c (MsrQ [3]): 0.45 ± 0.06 mol UQ8 per mol MsrQ
